Test system: CWR22rv-1 cells
Assay: Cell death of CWR22rv-1 prostate cancer cells
Type: cell-based, human
Settings: 25 μM, after 24 h
How it was run: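 CWR22Rv1 cells were seeded at 300,000 cells/well in RPMI 1640 with 10% FBS, 2.5 mM L-glutamine and penicillin-streptomycin at 37 °C, 5% CO2, then serum-starved overnight. Test compound (DMSO stock, diluted in serum-free RPMI) was applied in triplicate for 24–72 h. Cells were trypsinised, fixed in 70% ethanol, treated with RNase (5 μg/mL), stained with propidium iodide (50 μg/mL), and DNA content/cell-cycle fractions were measured by flow cytometry.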

SMILES: CCCCCCCC(O)(C(N)=O)c1cccc(Cl)c1 (racemic) [(±)-1, 2-(3-chlorophenyl)-2-hydroxynonanamide]
- cell death: marginal effects
